Source: ChEMBL document CHEMBL5058577, “EUbOPEN Chemogenomics Library 2 (Multiplex)” (2022)

Tested on: Fibroblast
Experiment: Multiplex assay against human fibroblast
Format: toxicity, cell-based
Procedure, shortened: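 Cells stained live at seeding with Hoechst33342, BioTracker Green Microtubule Cytoskeleton Dye, MitoTracker Red and Annexin V Alexa Fluor 680 were imaged on a CQ1 microscope at 37°C and 5% CO2 after compound addition. Their classification by CellPathfinder machine-learning gating ran from Hoechst high-intensity objects versus normal cells, to healthy, pyknosed or fragmented nuclei among normal cells, to mitotic or apoptotic among pyknosed cells. Tubulin, mitochondrial-mass and membrane-permeability phenotypes are per cents of healthy-nucleus cells.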

[1] = 12 h, 1 µM, compound concentration 1 uM, replicate 1
[2] = 12 h, 1 µM, compound concentration 1 uM, replicate 2
[3] = 12 h, 10 µM, compound concentration 10 uM, replicate 1
[4] = 12 h, 10 µM, compound concentration 10 uM, replicate 2
[5] = 24 h, 1 µM, compound concentration 1 uM, replicate 1
[6] = 24 h, 1 µM, compound concentration 1 uM, replicate 2
[7] = 24 h, 10 µM, compound concentration 10 uM, replicate 1
[8] = 24 h, 10 µM, compound concentration 10 uM, replicate 2
[9] = 48 h, 1 µM, compound concentration 1 uM, replicate 1
[10] = 48 h, 1 µM, compound concentration 1 uM, replicate 2
[11] = 48 h, 10 µM, compound concentration 10 uM, replicate 1
[12] = 48 h, 10 µM, compound concentration 10 uM, replicate 2

CCCOc1ccc2[nH]cc(C3=CCNCC3)c2n1.Cl
Population Apoptotic (%) [1]: 42%
Population Fragmented Nuclei (%) [1]: 13%
Population Healthy Nuclei (%) [1]: 71%
Population Hoechst High Intensity Objects (%) [1]: 2%
Population Membrane Permeable-Phenotype (%) [1]: 0%
Population Mitochondria Different-Phenotype (%) [1]: 6%
Population Mitotic Cells (%) [1]: 57%
Population Normal (%) [1]: 97%
Population Pyknosed Nuclei (%) [1]: 15%
Population Tubulin-Different-Phenotype (%) [1]: 27%
Total Cell Count [1]: 143
Population Apoptotic (%) [2]: 48%
Population Fragmented Nuclei (%) [2]: 25%
Population Healthy Nuclei (%) [2]: 52%
Population Hoechst High Intensity Objects (%) [2]: 0%
Population Membrane Permeable-Phenotype (%) [2]: 8%
Population Mitochondria Different-Phenotype (%) [2]: 2%
Population Mitotic Cells (%) [2]: 51%
Population Normal (%) [2]: 99%
Population Pyknosed Nuclei (%) [2]: 21%
Population Tubulin-Different-Phenotype (%) [2]: 47%
Total Cell Count [2]: 137
Population Apoptotic (%) [3]: 70%
Population Fragmented Nuclei (%) [3]: 16%
Population Healthy Nuclei (%) [3]: 70%
Population Hoechst High Intensity Objects (%) [3]: 4%
Population Membrane Permeable-Phenotype (%) [3]: 0%
Population Mitochondria Different-Phenotype (%) [3]: 12%
Population Mitotic Cells (%) [3]: 29%
Population Normal (%) [3]: 95%
Population Pyknosed Nuclei (%) [3]: 13%
Population Tubulin-Different-Phenotype (%) [3]: 41%
Total Cell Count [3]: 133
Population Apoptotic (%) [4]: 40%
Population Fragmented Nuclei (%) [4]: 31%
Population Healthy Nuclei (%) [4]: 48%
Population Hoechst High Intensity Objects (%) [4]: 2%
Population Membrane Permeable-Phenotype (%) [4]: 1%
Population Mitochondria Different-Phenotype (%) [4]: 10%
Population Mitotic Cells (%) [4]: 60%
Population Normal (%) [4]: 97%
Population Pyknosed Nuclei (%) [4]: 20%
Population Tubulin-Different-Phenotype (%) [4]: 59%
Total Cell Count [4]: 125
Population Apoptotic (%) [5]: 57%
Population Fragmented Nuclei (%) [5]: 14%
Population Healthy Nuclei (%) [5]: 76%
Population Hoechst High Intensity Objects (%) [5]: 2%
Population Membrane Permeable-Phenotype (%) [5]: 0%
Population Mitochondria Different-Phenotype (%) [5]: 6%
Population Mitotic Cells (%) [5]: 42%
Population Normal (%) [5]: 97%
Population Pyknosed Nuclei (%) [5]: 9%
Population Tubulin-Different-Phenotype (%) [5]: 20%
Total Cell Count [5]: 155
Population Apoptotic (%) [6]: 38%
Population Fragmented Nuclei (%) [6]: 28%
Population Healthy Nuclei (%) [6]: 52%
Population Hoechst High Intensity Objects (%) [6]: 0%
Population Membrane Permeable-Phenotype (%) [6]: 5%
Population Mitochondria Different-Phenotype (%) [6]: 5%
Population Mitotic Cells (%) [6]: 61%
Population Normal (%) [6]: 100%
Population Pyknosed Nuclei (%) [6]: 18%
Population Tubulin-Different-Phenotype (%) [6]: 40%
Total Cell Count [6]: 140
Population Apoptotic (%) [7]: 61%
Population Fragmented Nuclei (%) [7]: 23%
Population Healthy Nuclei (%) [7]: 64%
Population Hoechst High Intensity Objects (%) [7]: 1%
Population Membrane Permeable-Phenotype (%) [7]: 0%
Population Mitochondria Different-Phenotype (%) [7]: 12%
Population Mitotic Cells (%) [7]: 38%
Population Normal (%) [7]: 98%
Population Pyknosed Nuclei (%) [7]: 11%
Population Tubulin-Different-Phenotype (%) [7]: 36%
Total Cell Count [7]: 159
Population Apoptotic (%) [8]: 50%
Population Fragmented Nuclei (%) [8]: 20%
Population Healthy Nuclei (%) [8]: 68%
Population Hoechst High Intensity Objects (%) [8]: 2%
Population Membrane Permeable-Phenotype (%) [8]: 4%
Population Mitochondria Different-Phenotype (%) [8]: 8%
Population Mitotic Cells (%) [8]: 50%
Population Normal (%) [8]: 97%
Population Tubulin-Different-Phenotype (%) [8]: 61%
Total Cell Count [8]: 107
Population Apoptotic (%) [9]: 69%
Population Fragmented Nuclei (%) [9]: 17%
Population Healthy Nuclei (%) [9]: 74%
Population Hoechst High Intensity Objects (%) [9]: 2%
Population Membrane Permeable-Phenotype (%) [9]: 0%
Population Mitochondria Different-Phenotype (%) [9]: 5%
Population Mitotic Cells (%) [9]: 30%
Population Normal (%) [9]: 97%
Population Pyknosed Nuclei (%) [9]: 8%
Population Tubulin-Different-Phenotype (%) [9]: 23%
Total Cell Count [9]: 162
Population Apoptotic (%) [10]: 64%
Population Fragmented Nuclei (%) [10]: 36%
Population Healthy Nuclei (%) [10]: 53%
Population Hoechst High Intensity Objects (%) [10]: 4%
Population Membrane Permeable-Phenotype (%) [10]: 5%
Population Mitochondria Different-Phenotype (%) [10]: 2%
Population Mitotic Cells (%) [10]: 35%
Population Normal (%) [10]: 95%
Population Pyknosed Nuclei (%) [10]: 9%
Population Tubulin-Different-Phenotype (%) [10]: 40%
Total Cell Count [10]: 147
Population Apoptotic (%) [11]: 73%
Population Fragmented Nuclei (%) [11]: 21%
Population Healthy Nuclei (%) [11]: 65%
Population Hoechst High Intensity Objects (%) [11]: 2%
Population Membrane Permeable-Phenotype (%) [11]: 0%
Population Mitochondria Different-Phenotype (%) [11]: 9%
Population Mitotic Cells (%) [11]: 26%
Population Normal (%) [11]: 97%
Population Pyknosed Nuclei (%) [11]: 13%
Population Tubulin-Different-Phenotype (%) [11]: 45%
Total Cell Count [11]: 150
Population Apoptotic (%) [12]: 60%
Population Fragmented Nuclei (%) [12]: 32%
Population Healthy Nuclei (%) [12]: 62%
Population Hoechst High Intensity Objects (%) [12]: 5%
Population Membrane Permeable-Phenotype (%) [12]: 4%
Population Mitochondria Different-Phenotype (%) [12]: 13%
Population Mitotic Cells (%) [12]: 40%
Population Normal (%) [12]: 94%
Population Pyknosed Nuclei (%) [12]: 4%
Population Tubulin-Different-Phenotype (%) [12]: 44%
Total Cell Count [12]: 116
